The values below come from ChEMBL document CHEMBL1125300, “Synthesis and biological activity of trans(+-)-N-methyl-2-(3-pyridyl)-2-tetrahydrothiopyrancarbothioamide 1-oxide (RP 49356) and analogues: a new class of potassium channel opener” (1992).

The first test has as its system Rattus norvegicus. Description: The compound was evaluated for hypotensive activity in anaesthetized Sprague Dawley rats on intravenous administration. It is filed as functional.
Conditions: not given
The procedure, abridged: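 Male Sprague Dawley rats (280–350 g), pentobarbitone 60 mg/kg ip, ventilated; carotid blood pressure recorded. 15-min iv infusion via jugular vein, one per rat, vehicle PEG 200 with 0.01 N HCl diluted 1:10 in saline. Max MBP change over ≥30 min; two or more doses in 3–4 rats; dose giving 30 mmHg fall by linear regression vs log dose.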
Regarding `C/N=C(\S)[C@]1(c2cnc3ccccc3c2)CCCC[S+]1[O-]` (some centres not stated), the ED30 is 0.04 mg/kg. The same measure, in the same setting: under `C/N=C(\S)[C@]1(c2cccc(C#N)c2)CCCC[S+]1[O-]` (some centres not stated) stands 0.63 mg/kg; under `CC1(C)Oc2ccc(C#N)cc2C(N2CCCC2=O)C1O` (configuration not stated) [CROMAKALIM], 0.06 mg/kg. Same read-out and setting: under `C/N=C(\S)[C@]1(c2cccnc2)CCCCS1` stands 1.5 mg/kg; under `CCCC/N=C(\S)[C@]1(c2cccnc2)CCCC[S+]1[O-]` (some centres not stated), 1.5 mg/kg. On the same count and under the same terms, under `CC/N=C(\S)[C@]1(c2cccnc2)CCCC[S+]1[O-]` (some centres not stated) stands 0.15 mg/kg. On to `C/N=C(\S)[C@]1(c2ccc(Cl)c(Cl)c2)CCCC[S+]1[O-]` (some centres not stated), for which the ED30 came to 1.28 mg/kg.

The species named for the next test is Rattus norvegicus. Briefly: In vitro inhibitory concentration producing 90% reduction in maximum contraction produced by KCl (20 mmol) in isolated aorta of rat.
Conditions: not given
Format: functional. The procedure, abridged:
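Isolated aortic tissue recorded isometrically via force-displacement transducers; equilibrated 90 min at 2 g resting tension, contracted with 20 mmol KCl, then cumulative concentration-response relaxation, each concentration added once the prior maximal effect developed. Glibenclamide 5 μM tested for reversal of relaxation. Drugs dissolved in DMSO. Mean EC90 ± SEM, number of experiments given.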
A word on the IC90: it is the point of the concentration-response curve where the effect stands at 90%. A high value points to weaker potency. The compound `C/N=C(/S)[C@]1(c2cccnc2)CCCC[S@@+]1[O-]` (stereo in doubt; 8b) [APRIKALIM] registered an IC90 of 0.4 µM. On the same count and under the same terms, under `C/N=C(/S)[C@]1(c2cccnc2)CCCC[S@@+]1[O-]` (stereo in doubt; 8c) [APRIKALIM] stands over 30 µM; under `C/N=C(/S)[C@]1(c2cccnc2)CCCC[S@@+]1[O-]` (stereo in doubt; 8a) [APRIKALIM], 0.7 µM.

The test is the same for the next values; noted with them: Rattus norvegicus, Aorta.
`C/N=C(\S)[C@]1(c2cccc(C(N)=O)c2)CCCC[S+]1[O-]` (some centres not stated) returned an IC90 of 12 µM. The same measure, in the same setting: for `C/N=C(\S)[C@]1(c2cccc(F)c2)CCCC[S+]1[O-]` (some centres not stated) the value was 7 µM; for `C/N=C(\S)[C@]1(c2ccc(Cl)nc2)CCCC[S+]1[O-]` (some centres not stated), 0.3 µM; for `[O-][S+]1CCCC[C@]1(CO)c1cccnc1` (some centres not stated), over 30 µM. Still for that read-out and setting: under `O=C(O)CC/N=C(\S)[C@]1(c2cccnc2)CCCC[S+]1[O-]` (some centres not stated) stands over 30 µM; under `C/N=C(\S)[C@]1(c2cnc(-c3ccccc3)s2)CCCC[S+]1[O-]` (some centres not stated), 4 µM. The compound `[O-][S+]1CCCC[C@]1(CS)c1cccnc1` (some centres not stated) yielded an IC90 of over 30 µM. Same read-out and setting: for `CNC(=S)[C@]1(c2cccnc2)CCCC[S@+]1[O-]` the value was over 30 µM; for `N/N=C(\S)[C@]1(c2cccnc2)CCCC[S+]1[O-]` (some centres not stated), over 30 µM; for `C/N=C(\S)[C@]1(c2cnc3ccccc3c2)CCCC[S+]1[O-]` (some centres not stated), 0.06 µM. The same measure, in the same setting: for `C/N=C(\S)C1(c2cccnc2)SCCCS1` the value was over 30 µM; for `C/N=C(\S)[C@]1(c2nc3ccccc3s2)CCCC[S+]1[O-]` (some centres not stated), 29 µM; for `C/N=C(\S)[C@]1(c2cccnc2)CCCS1`, over 30 µM. On the same count and under the same terms, under `C/N=C(\S)[C@]1(c2cccc(C(F)(F)F)c2)CCCC[S+]1[O-]` (some centres not stated) stands 0.8 µM; under `N#C[C@]1(c2cccnc2)CCCC[S+]1[O-]` (some centres not stated), over 30 µM; under `C/N=C(\S)[C@]1(c2ccc(-c3ccccc3)cc2)CCCC[S+]1[O-]` (some centres not stated), 12 µM.

Compound `C/N=C(/S)[C@]1(c2cccnc2)CCCCS1(=O)=O` displayed an IC90 of over 30 µM. The same measure, in the same setting: under `C/N=C(\S)[C@]1(c2ccncc2)CCCC[S+]1[O-]` (some centres not stated) stands 25 µM. On the same count and under the same terms, for `CC(C)/N=C(\S)[C@]1(c2cccnc2)CCCC[S+]1[O-]` (some centres not stated) the value was 10 µM; for `COC(=N)[C@]1(c2cccnc2)CCCC[S+]1[O-]` (some centres not stated), over 30 µM; for `COC(=O)CC/N=C(\S)[C@]1(c2cccnc2)CCCC[S+]1[O-]` (some centres not stated), over 30 µM. The same measure, in the same setting: under `C/N=C(\S)C1(c2cccnc2)CCCCC1` stands 3 µM.

`C/N=C(\S)[C@]1(c2cccc(C#N)c2)CCCC[S+]1[O-]` (some centres not stated) came in with an IC90 of 1.6 µM. On the same count and under the same terms, under `CC1(C)Oc2ccc(C#N)cc2C(N2CCCC2=O)C1O` (configuration not stated) [CROMAKALIM] stands 0.2 µM; under `C/N=C(\S)[C@]1(c2ccccn2)CCCC[S+]1[O-]` (some centres not stated), over 30 µM. Still for that read-out and setting: for `CNC(=O)[C@]1(c2cccnc2)CCCC[S+]1[O-]` (some centres not stated) the value was over 30 µM; for `C/N=C(\S)[C@]1(c2cccnc2)CCCO1`, over 30 µM. `C/N=C(\S)[C@]1(c2cccnc2)OCCCS1` yielded an IC90 of over 30 µM. `C/N=C(\S)[C@]1(c2cc(Cl)cc(Cl)c2)CCCC[S+]1[O-]` (some centres not stated) came in with an IC90 of 0.4 µM. Same read-out and setting: for `C/N=C(\S)[C@]1(c2cccnc2)CCCCS1` the value was over 30 µM. Still for that read-out and setting: for `C/N=C(\SC)[C@]1(c2cccnc2)CCCC[S+]1[O-]` (some centres not stated) the value was over 30 µM; for `C/N=C(\S)[C@]1(c2ccccc2)CCCC[S+]1[O-]` (some centres not stated), 9.5 µM; for `CCC/N=C(\S)[C@]1(c2cccnc2)CCCC[S+]1[O-]` (some centres not stated), 0.6 µM. Still for that read-out and setting: under `C/N=C(\S)[C@]1(c2cccc(C(=O)O)c2)CCCC[S+]1[O-]` (some centres not stated) stands over 30 µM. `C/N=C(\S)[C@]1(c2ccns2)CCCC[S+]1[O-]` (some centres not stated) had a 90% effect concentration (IC90) of 7 µM. `C/N=C(\S)[C@]1(c2ccc3ccccc3c2)CCCC[S+]1[O-]` (some centres not stated) showed an IC90 of 2 µM. For `C/N=C(\S)C1(c2cccnc2)CCCC1`, the IC90 stood at 30 µM. On the same count and under the same terms, for `CCCC/N=C(\S)[C@]1(c2cccnc2)CCCC[S+]1[O-]` (some centres not stated) the value was 8 µM. In turn, `CC/N=C(\S)[C@]1(c2cccnc2)CCCC[S+]1[O-]` (some centres not stated) gave an IC90 of 0.3 µM. For the compound `[O-][S+]1CCCC[C@]1(/C(S)=N/c1ccccc1)c1cccnc1` (some centres not stated), the IC90 was over 30 µM. `C/N=C(\S)[C@]1(c2ccc(Cl)cc2)CCCC[S+]1[O-]` (some centres not stated) yielded an IC90 of 2.8 µM. Regarding `C/N=C(\S)[C@]1(c2ccc(Cl)c(Cl)c2)CCCC[S+]1[O-]` (some centres not stated), the IC90 is 0.3 µM.
